Assay results pooled from the literature.
Lines come from different studies, so protocols differ.

`COc1cc(C(=O)N2CC[C@@H](O)[C@@H](N)C2)cc2nc(-c3cc4ccccc4n3CC3CC3)n(C)c12` has a chromatographic logD of 3.7 (HPLC; pH 7.4).
`Cc1c(C(=O)NN2CCCCC2)nc(-c2ccc(Cl)cc2Cl)n1-c1ccc(OCCCF)cc1` has a logD of 5.3 (shake flask; aqueous buffer; pH 7.4).
`CC(C)C[C@@H]1NC(=O)[C@@H]2CSSC[C@@H](C(=O)NCC(N)=O)NC(=O)[C@H](Cc3ccccc3)NC(=O)CNC(=O)[C@H](CC(N)=O)NC(=O)[C@@H]3CCCN3C(=O)CNC(=O)[C@@H]3CSSC[C@H](NC(=O)[C@H](CO)NC(=O)[C@H]([C@@H](C)O)NC(=O)[C@@H]4CCCN4C(=O)[C@H](C)NC(=O)[C@H](Cc4c[nH]c5ccccc45)NC(=O)[C@H](CC(=O)O)NC(=O)CNC(=O)[C@H](CCCNC(=N)N)NC(=O)CNC(=O)[C@H](CCC(N)=O)NC(=O)[C@@H]4CCCN4C(=O)[C@@H](NC(=O)CNC(=O)c4ccc(F)cc4)CSSC[C@H](NC(=O)CNC(=O)[C@H](C)NC1=O)C(=O)N[C@@H](C(C)C)C(=O)N3)C(=O)N[C@@H](CO)C(=O)N[C@@H](CCC(N)=O)C(=O)N[C@@H](CC(=O)O)C(=O)N[C@@H](CO)C(=O)N[C@@H](CC(=O)O)C(=O)N2` has a logD of -1.68 (shake flask; PBS; pH 7.4).
For `O=C(O)CN1CCC(Oc2ccc([C@H]3CC[C@]4(CC3)OOC3(O4)C4CC5CC(C4)CC3C5)cc2)CC1` (stereo partly drawn), the chromatographic logD was 3 to 3.3 (HPLC; pH 7.4).
`CN1CCC[C@H]1COc1cnc(Cl)c(OCc2ccc(Cl)nc2)c1` has a logD of 2.2 (shake flask; aqueous buffer; pH 7.4).
`O=c1c(O)c(NCc2ccccc2)c1=O` has a logD of -1.4 (shake flask; aqueous buffer; 1 h, pH 7.4).
The logD of `Cc1c(C(=O)NN2CCCCC2)nc(-c2ccc(Cl)cc2Cl)n1-c1ccc(OCCCC(F)(F)F)cc1` is reported as greater than 5.5 (shake flask; aqueous buffer; pH 7.4).
The logD of `Clc1ccc(COc2cc(OC[C@@H]3CCCN3)cnc2Cl)cn1` is reported as 1.9 (shake flask; aqueous buffer; pH 7.4).
With `C=CC1=C(C)C2=Cc3c(C=C)c(C)c4[n]3[Fe]([Cl])[n]3c(c(C)c(CCC(=O)O)c3=CC3=NC(=C4)C(C)=C3CCC(=O)O)=CC1=N2` the logD was 0.463 (shake flask; aqueous buffer; pH 9).
